For two substances, MST and T/C results are on record in ChEMBL document CHEMBL1124326, “Synthesis and P-388 antitumor properties of the four diastereomeric 1-hydroxy-3,4-diaminocyclohexane-Cl2PtII complexes” (J Med Chem, 1989).

Where “and” joins values, the source holds several entries; their conditions need not be identical. Equal entries are not always repeated.

Usually T/C stands for the ratio of treated to control.

What all share (type): functional, organism-based
For experiment [1], the system named is Mus musculus. Description: Antineoplastic activity in P-388-tumor cell infected CDF1 mice, administered intraperitoneally at a dose (10 mg/kg), calculated as Median survival time (MST). The essentials: (§1)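 P-388 leukaemia cells (1 × 10^6 per animal) implanted into the peritoneal cavity of CDF1 recipient mice. Drug reconstituted in 0.3% Klucel and given ip on a day 1 schedule. Survival checked daily for at least 30 days; survival time expressed as percent treated/control (T/C).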

Experiment [2] concerns Mus musculus. Description: Antineoplastic activity in P-388-infected CDF1 mice, administered intraperitoneally at a dose (10 mg/kg), calculated as Percent treated /control (T/C). The essentials: as §1
The test system of experiment [3] is Mus musculus. Description: Antineoplastic activity in P-388-tumor cell infected CDF1 mice, administered intraperitoneally at a dose (1.5 mg/kg), calculated as Median survival time (MST). The gist of the method: as §1
For experiment [4], the system named is Mus musculus. Description: Antineoplastic activity in P-388-tumor cell infected CDF1 mice, administered intraperitoneally at a dose (3mg/kg), calculated as Median survival time (MST). The essentials: as §1
Experiment [5] deals with Mus musculus. Description: Antineoplastic activity in P-388-infected CDF1 mice, administered intraperitoneally at a dose (1.5 mg/kg), calculated as Percent treated /control (T/C). The essentials: as §1
Experiment [6] concerns Mus musculus. Description: Antineoplastic activity in P-388-infected CDF1 mice, administered intraperitoneally at a dose (3mg/kg), calculated as Percent treated /control (T/C). The essentials:
as §1

Experiment [7] has as its system Mus musculus. Description: Antineoplastic activity in P-388-infected CDF1 mice, administered intraperitoneally at a dose (6 mg/kg), calculated as Percent treated /control (T/C). The gist of the method: as §1
The subject of experiment [8] is Mus musculus. Description: Antineoplastic activity in P-388-tumor cell infected CDF1 mice, administered intraperitoneally at a dose (6 mg/kg), calculated as Median survival time (MST). The gist of the method:
as §1

Consider “1-Hydroxy-3,4-diaminocyclohexane-Cl2-Platinum II Complex”, for which the MST in the experiment on Mus musculus [1] was 15.8 days and 13.8 days. Further, the T/C with Mus musculus [2] was 161% and 141%.

On to CISPLATIN, for which the MST in the experiment on Mus musculus [3] is 15.5 days; in the experiment with Mus musculus [4] it was 18.5 days; in the experiment with Mus musculus [8], 24.5 days. Further, the T/C with Mus musculus [5] was 158%; with Mus musculus [6], 188%; in the experiment on Mus musculus [7], 249%.
